# Measurements from publication PMC7034278 (Neural Regeneration Research, 2019).
# Key:
# [1] = test system: SK-N-SH human neuroblastoma cells; details: previous study; ref Zhang et al., 2017; cited from earlier work
# [2] = test system: neural cell adhesion molecule L1; experiment: L1 immunofluorescence staining, H2O2-stressed SK-N-SH cells; assay type: cell-based, human; details: 250 μM H2O2, 2 h, in comparison with the control group
# In short: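 SK-N-SH cells were seeded at 1 × 10^4 per well, given 250 μM H2O2 for 2 h, then cultured 48 h (peptide arms at 20 μg/mL). Cells were fixed in 4% formaldehyde for 10 min and blocked with 10% donkey serum for 40 min. Anti-L1 mouse monoclonal (1:200) was applied overnight at 4°C, then Alexa 488 secondary (1:500) for 1 h, with DAPI mounting. Confocal L1 intensity was measured.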
# [3] = test system: SK-N-SH human neuroblastoma cells; experiment: Cell viability assay; assay type: cell-based; details: 250 μM H2O2, 2 h, in comparison with the vehicle control group
# In short: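 SK-N-SH neuroblastoma cells were seeded at 1 × 10^4 per well and exposed to 250 μM H2O2 for 2 h. They were then cultured a further 48 h; peptide arms received 20 μg/mL. CCK-8 reagent was added for 2 h at 37°C, and absorbance was read at 490 nm. Five repeats; mean ± SEM; one-way ANOVA with Bonferroni post-hoc test.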
# [4] = test system: mouse cerebellar granule neurons; experiment: Neurite outgrowth assay, H2O2-stressed cerebellar granule neurons; assay type: cell-based; details: 250 μM H2O2, 2 h, in comparison with the vehicle control group
# In short: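 Primary cerebellar granule neurons from C57BL/6 mice were seeded at 2 × 10^4 cells on poly-D-lysine in Neurobasal A without B-27. They received 250 μM H2O2 for 2 h, then 24 h culture (peptide arms at 20 μg/mL). Cells were fixed in 4% formaldehyde and stained with crystal violet. Neurites at least one soma diameter long and free of cell contact were measured at 40×, about 50 cells per group. Three repeats.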
# Sambucus nigra lectin = experiment: Competition ELISA; details: by phage binding and competition ELISA
Compound,cell viability of SK-N-SH cells in response to H2O2 [1],L1 expression after H2O2 alone [2],survival of SK-N-SH cells after H2O2 alone [3],neurite length after H2O2 alone [4],affinity to Sambucus nigra lectin (Sambucus nigra lectin)
OO [H2O2],decreased in a dose- and time-dependent manner,reduced L1 expression,reduced survival,reduced the lengths of neurites,–
H-PRHGKKPTNKRK-OH [mimetic peptide],–,–,–,–,high affinity
